B1: tRNA (parent)
chain: GUUCCGUUGGCGUAAUGGUAACGCGUCUCCCUCCUAAGGAGAAGACUGCGGGUUCGAGUCCCGUACGGAACG

Variants of: B1
Assay: yeast fitness, log relative to wild type (ln ratio); higher = fitter; tRNA-Arg(CCU), competitive growth, 37 C, 1 M NaCl
Procedure, shortened: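 Two independent transformations put a combinatorial tRNA-Arg(CCU) variant library on a HIS3 centromeric plasmid into BY4742 lacking the chromosomal gene. Pools were grown in SC-HIS at 30 °C for 4 generations, then in SC-HIS 1M NaCl at 37 °C for ~6.5 generations (~26.5 h), with three outputs taken per input. Fitness compares a genotype's generations with the wild type's as a natural log ratio. Those generations are OD-scaled log2 output/input frequencies, inverse-variance weighted across replicates, from 125 bp paired-end Illumina counts.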

Point of comparison: GUUCCGUUGGCGUAAUGGUAACGCGUUUCCCUCCUAAGGAGAAGAUUGCGGGUUCGAGUCCCGUACGGAACG, “yeast fitness (ln)” value -0.0139. Against it:
- GUUCCAUUGGCGUAAUGGUAACGCGUUUCCCUCCUAAGGAGACGACUGCGGGUUCGAGUCCCGUAUGGAAUG — lower, -0.264
- ACUCCUUUGGCGUAAUGGUAACGCGUUUCCCUCCUAAGGAGAAGACUGCGGGUUCGAGUCCCGUAUGGGUCG — lower, -0.245
- AGUCCAUUGGCGUAAUGGUAACGCGUUUCCCUCCUAAGGAGAAGACUGCGGGUUCGAGUCCCGUACGGGGUG — lower, -0.443
- AUUCCGUUGGCGUAAUGGUAACGCGUCUCCCUCCUAAGGAGAAGAUUGCGGGUUCGAGUCCCGUAUGGAUCG — lower, -0.201
- GUUCCUUUGGCGUAAUGGUAACGCGUCUCCCUCCUAAGGAGACGAUUGCGGGUUCGAGUCCCGUAAGGAGUG — lower, -0.227
- GUUCCAUUGGCGUAAUGGUAACGCGUUUCCCUCCUAAGGAGAAGACUGCGGGUUCGAGUCCCGUAUGGAAUG — lower, -0.171
- GCUCCGUUGGCGUAAUGGUAACGCGUUUCCCUCCUAAGGAGACGACUGCGGGUUCGAGUCCCGUAAGGAACG — lower, -0.155
- GGUCCAUUGGCGUAAUGGUAACGCGUCUCCCUCCUAAGGAGAAGAUUGCGGGUUCGAGUCCCGUACGGAUUG — lower, -0.449
- GGUCCAUUGGCGUAAUGGUAACGCGUUUCCCUCCUAAGGAGACGACUGCGGGUUCGAGUCCCGUACGGGUCG — lower, -0.279
- GGUCCGUUGGCGUAAUGGUAACGCGUCUCCCUCCUAAGGAGAAGACUGCGGGUUCGAGUCCCGUACGGGUUG — lower, -0.25
- GCUCCUUUGGCGUAAUGGUAACGCGUCUCCCUCCUAAGGAGACGAUUGCGGGUUCGAGUCCCGUAUGGAUCG — lower, -0.123
- GGUCCGUUGGCGUAAUGGUAACGCGUUUCCCUCCUAAGGAGAAGACUGCGGGUUCGAGUCCCGUAUGGAUCG — lower, -0.0967
- GUUCCGUUGGCGUAAUGGUAACGCGUCUCCCUCCUAAGGAGACGAUUGCGGGUUCGAGUCCCGUAAGGAGCG — higher, 0.00409
- GGUCCAUUGGCGUAAUGGUAACGCGUUUCCCUCCUAAGGAGACGACUGCGGGUUCGAGUCCCGUAAGGAAUG — lower, -0.2
- AGUCCGUUGGCGUAAUGGUAACGCGUCUCCCUCCUAAGGAGAAGAUUGCGGGUUCGAGUCCCGUAUGGAGUG — lower, -0.161
- AGUCCAUUGGCGUAAUGGUAACGCGUUUCCCUCCUAAGGAGACGAUUGCGGGUUCGAGUCCCGUAAGGAGUG — lower, -0.478
- GGUCCUUUGGCGUAAUGGUAACGCGUUUCCCUCCUAAGGAGAAGACUGCGGGUUCGAGUCCCGUACGGAACG — lower, -0.0917
- AGUCCAUUGGCGUAAUGGUAACGCGUUUCCCUCCUAAGGAGACGACUGCGGGUUCGAGUCCCGUACGGGGUG — lower, -0.354
- AUUCCAUUGGCGUAAUGGUAACGCGUUUCCCUCCUAAGGAGACGAUUGCGGGUUCGAGUCCCGUACGGAGCG — lower, -0.285
- GCUCCAUUGGCGUAAUGGUAACGCGUUUCCCUCCUAAGGAGACGACUGCGGGUUCGAGUCCCGUAUGGAACG — lower, -0.179
- AUUCCAUUGGCGUAAUGGUAACGCGUCUCCCUCCUAAGGAGACGACUGCGGGUUCGAGUCCCGUAAGGAUCG — lower, -0.201
- GUUCCUUUGGCGUAAUGGUAACGCGUUUCCCUCCUAAGGAGACGAUUGCGGGUUCGAGUCCCGUAUGGAAUG — lower, -0.355
- AGUCCUUUGGCGUAAUGGUAACGCGUCUCCCUCCUAAGGAGACGAUUGCGGGUUCGAGUCCCGUACGGGGUG — lower, -0.345
- AGUCCGUUGGCGUAAUGGUAACGCGUUUCCCUCCUAAGGAGACGACUGCGGGUUCGAGUCCCGUACGGGGUG — lower, -0.262
- GUUCCAUUGGCGUAAUGGUAACGCGUCUCCCUCCUAAGGAGACGACUGCGGGUUCGAGUCCCGUAUGGGACG — lower, -0.109
- GGUCCUUUGGCGUAAUGGUAACGCGUCUCCCUCCUAAGGAGAAGACUGCGGGUUCGAGUCCCGUAAGGAGCG — lower, -0.0514
- GUUCCUUUGGCGUAAUGGUAACGCGUCUCCCUCCUAAGGAGAAGACUGCGGGUUCGAGUCCCGUAUGGAUUG — lower, -0.315
- GUUCCUUUGGCGUAAUGGUAACGCGUUUCCCUCCUAAGGAGAAGAUUGCGGGUUCGAGUCCCGUAUGGGGCG — lower, -0.318
- GCUCCGUUGGCGUAAUGGUAACGCGUUUCCCUCCUAAGGAGACGACUGCGGGUUCGAGUCCCGUAUGGAGUG — lower, -0.207
- GUUCCAUUGGCGUAAUGGUAACGCGUCUCCCUCCUAAGGAGACGACUGCGGGUUCGAGUCCCGUAUGGGGCG — lower, -0.35
- GUUCCGUUGGCGUAAUGGUAACGCGUCUCCCUCCUAAGGAGAAGACUGCGGGUUCGAGUCCCGUACGGAGUG — lower, -0.0739
- AGUCCGUUGGCGUAAUGGUAACGCGUCUCCCUCCUAAGGAGAAGAUUGCGGGUUCGAGUCCCGUACGGAGUG — lower, -0.166
- ACUCCUUUGGCGUAAUGGUAACGCGUCUCCCUCCUAAGGAGAAGAUUGCGGGUUCGAGUCCCGUAAGGAACG — lower, -0.141
- GGUCCAUUGGCGUAAUGGUAACGCGUCUCCCUCCUAAGGAGAAGACUGCGGGUUCGAGUCCCGUAUGGAAUG — lower, -0.134
- AUUCCAUUGGCGUAAUGGUAACGCGUCUCCCUCCUAAGGAGAAGAUUGCGGGUUCGAGUCCCGUAUGGAACG — lower, -0.072
- AGUCCAUUGGCGUAAUGGUAACGCGUCUCCCUCCUAAGGAGAAGAUUGCGGGUUCGAGUCCCGUAAGGGGUG — lower, -0.354
- AUUCCAUUGGCGUAAUGGUAACGCGUUUCCCUCCUAAGGAGAAGAUUGCGGGUUCGAGUCCCGUAUGGGUCG — lower, -0.468
- GGUCCAUUGGCGUAAUGGUAACGCGUCUCCCUCCUAAGGAGAAGACUGCGGGUUCGAGUCCCGUAUGGGUUG — lower, -0.641
- AGUCCGUUGGCGUAAUGGUAACGCGUUUCCCUCCUAAGGAGACGAUUGCGGGUUCGAGUCCCGUACGGAGCG — lower, -0.124
- GUUCCUUUGGCGUAAUGGUAACGCGUUUCCCUCCUAAGGAGAAGAUUGCGGGUUCGAGUCCCGUAAGGGUCG — lower, -0.196
- ACUCCAUUGGCGUAAUGGUAACGCGUUUCCCUCCUAAGGAGACGAUUGCGGGUUCGAGUCCCGUAUGGGUUG — lower, -0.555
- GUUCCGUUGGCGUAAUGGUAACGCGUUUCCCUCCUAAGGAGACGACUGCGGGUUCGAGUCCCGUACGGGUUG — lower, -0.419
- ACUCCGUUGGCGUAAUGGUAACGCGUUUCCCUCCUAAGGAGACGACUGCGGGUUCGAGUCCCGUACGGAUUG — lower, -0.175
- GUUCCGUUGGCGUAAUGGUAACGCGUCUCCCUCCUAAGGAGACGAUUGCGGGUUCGAGUCCCGUAUGGAGCG — lower, -0.0608
- AUUCCUUUGGCGUAAUGGUAACGCGUCUCCCUCCUAAGGAGAAGACUGCGGGUUCGAGUCCCGUAUGGAUCG — lower, -0.154
- GGUCCAUUGGCGUAAUGGUAACGCGUCUCCCUCCUAAGGAGACGAUUGCGGGUUCGAGUCCCGUAUGGAGCG — lower, -0.205
- AGUCCGUUGGCGUAAUGGUAACGCGUCUCCCUCCUAAGGAGACGAUUGCGGGUUCGAGUCCCGUAUGGAACG — lower, -0.116
- AUUCCGUUGGCGUAAUGGUAACGCGUCUCCCUCCUAAGGAGACGAUUGCGGGUUCGAGUCCCGUAAGGGGUG — lower, -0.191
- GCUCCUUUGGCGUAAUGGUAACGCGUUUCCCUCCUAAGGAGACGAUUGCGGGUUCGAGUCCCGUAUGGGGUG — lower, -0.275
- ACUCCGUUGGCGUAAUGGUAACGCGUCUCCCUCCUAAGGAGAAGAUUGCGGGUUCGAGUCCCGUACGGAACG — lower, -0.0408
- GCUCCAUUGGCGUAAUGGUAACGCGUUUCCCUCCUAAGGAGAAGAUUGCGGGUUCGAGUCCCGUAUGGGUCG — lower, -0.284
- AGUCCGUUGGCGUAAUGGUAACGCGUCUCCCUCCUAAGGAGACGAUUGCGGGUUCGAGUCCCGUAAGGGGUG — lower, -0.24
- AUUCCUUUGGCGUAAUGGUAACGCGUCUCCCUCCUAAGGAGAAGACUGCGGGUUCGAGUCCCGUACGGAUCG — lower, -0.156
- GCUCCAUUGGCGUAAUGGUAACGCGUCUCCCUCCUAAGGAGACGAUUGCGGGUUCGAGUCCCGUAUGGAUUG — lower, -0.199
- GGUCCGUUGGCGUAAUGGUAACGCGUCUCCCUCCUAAGGAGACGACUGCGGGUUCGAGUCCCGUAUGGAGUG — lower, -0.22
- GGUCCAUUGGCGUAAUGGUAACGCGUUUCCCUCCUAAGGAGAAGAUUGCGGGUUCGAGUCCCGUAAGGAACG — lower, -0.0567
- GCUCCGUUGGCGUAAUGGUAACGCGUUUCCCUCCUAAGGAGACGAUUGCGGGUUCGAGUCCCGUAAGGAUUG — lower, -0.269
- GGUCCUUUGGCGUAAUGGUAACGCGUCUCCCUCCUAAGGAGACGACUGCGGGUUCGAGUCCCGUAUGGAGCG — lower, -0.338
- GGUCCUUUGGCGUAAUGGUAACGCGUCUCCCUCCUAAGGAGACGACUGCGGGUUCGAGUCCCGUACGGAGUG — lower, -0.282
- AUUCCUUUGGCGUAAUGGUAACGCGUCUCCCUCCUAAGGAGACGAUUGCGGGUUCGAGUCCCGUAUGGGUCG — lower, -0.305
- GUUCCGUUGGCGUAAUGGUAACGCGUUUCCCUCCUAAGGAGAAGACUGCGGGUUCGAGUCCCGUAUGGGGCG — lower, -0.19
- AGUCCUUUGGCGUAAUGGUAACGCGUCUCCCUCCUAAGGAGAAGACUGCGGGUUCGAGUCCCGUAUGGAUCG — lower, -0.211
- GCUCCGUUGGCGUAAUGGUAACGCGUUUCCCUCCUAAGGAGAAGACUGCGGGUUCGAGUCCCGUAAGGGGUG — lower, -0.142
- GUUCCUUUGGCGUAAUGGUAACGCGUUUCCCUCCUAAGGAGAAGAUUGCGGGUUCGAGUCCCGUAAGGGACG — lower, -0.0559
- ACUCCGUUGGCGUAAUGGUAACGCGUCUCCCUCCUAAGGAGACGACUGCGGGUUCGAGUCCCGUAUGGGGUG — lower, -0.287
- GGUCCAUUGGCGUAAUGGUAACGCGUUUCCCUCCUAAGGAGAAGACUGCGGGUUCGAGUCCCGUAAGGAGCG — lower, -0.15
- GCUCCAUUGGCGUAAUGGUAACGCGUCUCCCUCCUAAGGAGACGAUUGCGGGUUCGAGUCCCGUAAGGGGUG — lower, -0.112
- GCUCCUUUGGCGUAAUGGUAACGCGUUUCCCUCCUAAGGAGAAGAUUGCGGGUUCGAGUCCCGUAUGGGGCG — lower, -0.3
- GUUCCUUUGGCGUAAUGGUAACGCGUUUCCCUCCUAAGGAGACGAUUGCGGGUUCGAGUCCCGUACGGGUCG — lower, -0.245
- ACUCCGUUGGCGUAAUGGUAACGCGUUUCCCUCCUAAGGAGACGACUGCGGGUUCGAGUCCCGUAUGGAUUG — lower, -0.244
- AUUCCGUUGGCGUAAUGGUAACGCGUCUCCCUCCUAAGGAGACGAUUGCGGGUUCGAGUCCCGUAAGGAAUG — lower, -0.139
- GUUCCGUUGGCGUAAUGGUAACGCGUCUCCCUCCUAAGGAGACGAUUGCGGGUUCGAGUCCCGUAUGGAGUG — lower, -0.149
- GGUCCUUUGGCGUAAUGGUAACGCGUUUCCCUCCUAAGGAGACGACUGCGGGUUCGAGUCCCGUAUGGAGUG — lower, -0.316
- GCUCCUUUGGCGUAAUGGUAACGCGUCUCCCUCCUAAGGAGACGAUUGCGGGUUCGAGUCCCGUAAGGAGCG — higher, 0.0031

— the RNAGym collection of RNA variant scans (doi:10.1038/s41586-018-0170-7)
